We go through 19 molecules from ChEMBL document CHEMBL1152718, “Novel potent inhibitors of hepatitis C virus (HCV) NS3 protease with cyclic sulfonyl P3 cappings” (Bioorg Med Chem Lett, 2009).

Calls of active or inactive are those of the source. No cut-off for these calls is given here.

Data set [1] can be described thus: Inhibition of HCV isolate BK NS4A-tethered single chain NS3 serine protease. Also on record: species or system Hepatitis C virus (isolate BK). The method, boiled down: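 Continuous (kinetic) assay using the NS4A-tethered single-chain NS3 serine protease. The result is reported as K_i*, an equilibrium constant covering the reversible covalent ketone–serine adduct plus other inhibitor–enzyme contacts.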

A short description of data set [2]: Selectivity for HCV isolate BK NS4A-tethered single chain NS3 serine protease over human neutrophil elastase.
In the next data set the test system is Hepatitis C virus. Briefly: Antiviral activity against HCV in human Huh7 cells by replicon-based ELISA. It counts as functional, Hepacivirus hominis. The settings on record: Huh-7. A digest of the protocol:
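Replicon assay run only on compounds with good enzyme potency. The value is EC90, the concentration that inhibits 90% of replicon replication.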
In general terms: A replicon is a self-replicating genome or part of one, used to study replication in cells.

The nature of data set [3]: (§1) AUC in rat at 3 mg/kg, po. The class given is ADME, organism-based, Plasma. The arrangement: dose 3 mg/kg, route oral. As to conditions: plasma.
Data set [4] in a line: Bioavailability in monkey. It counts as ADME, organism-based, Macaca mulatta. As to conditions: rhesus monkey, in vivo.
Data set [5] can be described thus: Bioavailability in dog. The class given is ADME, organism-based, Canis lupus familiaris. As to conditions: in vivo.
A further data set concerns Rattus norvegicus. The description is as §1. The class given is ADME, organism-based, Plasma. The arrangement: dose 3 mg/kg, route oral. As to conditions: in vivo.

A word on the Ki: it is a dissociation constant, usually derived from enzyme kinetics or from competition with a known ligand. As usually defined, the EC90 is the point of the concentration-response curve where the effect stands at 90%. For orientation: AUC means the area under the concentration-time curve, a measure of exposure. The molecule `C=CCNC(=O)C(=O)C(CCC)NC(=O)[C@@H]1[C@@H]2[C@H](CN1C(=O)[C@@H](NC(=O)N[C@H](CN1CCCCS1(=O)=O)C(C)(C)C)C(C)(C)C)C2(C)C` (some centres not stated) came in with a Ki in data set [1] of 6 nM. The Selectivity ratio in data set [2] was determined as 650. The molecule further registered an EC90 in the data set with Hepatitis C virus of 200 nM. Besides, the AUC in data set [3] was determined as 0.67 µM·h.
`C=CCNC(=O)C(=O)C(CCC)NC(=O)[C@@H]1[C@@H]2[C@H](CN1C(=O)[C@@H](NC(=O)NC1(CN3Cc4sccc4S3(=O)=O)CCCCC1)C(C)(C)C)C2(C)C` (some centres not stated) returned a Ki in data set [1] of 41 nM. In addition, the Selectivity ratio in data set [2] was 130. The EC90 in the data set on Hepatitis C virus worked out at 400 nM.
Turning to `C=CCNC(=O)C(=O)C(CCC)NC(=O)[C@@H]1[C@@H]2[C@H](CN1C(=O)[C@@H](NC(=O)N[C@H](CN1CCCS1(=O)=O)C(C)(C)C)C(C)(C)C)C2(C)C` (some centres not stated), the Ki in data set [1] was determined as 11 nM. The Selectivity ratio in data set [2] is 230. The molecule further yielded an EC90 in the data set on Hepatitis C virus of 200 nM. In data set [3], this molecule yielded an AUC of 0.09 µM·h.
In data set [1], `C=CCNC(=O)C(=O)C(CC1CC1)NC(=O)[C@@H]1[C@@H]2[C@H](CN1C(=O)[C@@H](NC(=O)N[C@H](CN1Cc3ccccc3S1(=O)=O)C(C)(C)C)C(C)(C)C)C2(C)C` (some centres not stated) came in with a Ki of 7 nM. In data set [2], the Selectivity ratio turned out to be 1600. Moreover, it took 150 nM to reach the 90% level in the data set on Hepatitis C virus (EC90). In data set [3], this molecule displayed an AUC of 0.705 µM·h.
In turn, `C=CCNC(=O)C(=O)C(CCC)NC(=O)[C@@H]1[C@@H]2[C@H](CN1C(=O)[C@@H](NC(=O)N[C@H](CN1CCCN(C)S1(=O)=O)C(C)(C)C)C(C)(C)C)C2(C)C` (some centres not stated) came in with a Ki in data set [1] of 14 nM. Further, the Selectivity ratio in data set [2] was found to be 490. Besides, the EC90 in the data set on Hepatitis C virus stood at 150 nM. The same molecule yielded an AUC in data set [3] of 0.2 µM·h.
Take `C=CCNC(=O)C(=O)C(CCC)NC(=O)[C@@H]1[C@@H]2[C@H](CN1C(=O)[C@@H](NC(=O)N[C@H](CN1Cc3ccccc3S1(=O)=O)C1CCCCC1)C(C)(C)C)C2(C)C` (some centres not stated): the Ki in data set [1] came to 18 nM. For the same molecule, the Selectivity ratio in data set [2] came out at 55. In addition, the EC90 result in the data set with Hepatitis C virus (Hepacivirus hominis) was “inactive”.
With `C=CCNC(=O)C(=O)C(CCCC)NC(=O)[C@@H]1[C@@H]2[C@H](CN1C(=O)[C@@H](NC(=O)N[C@H](CN1Cc3ccccc3S1(=O)=O)C(C)(C)C)C(C)(C)C)C2(C)C` (some centres not stated), the Ki in data set [1] came out at 5 nM. The Selectivity ratio in data set [2] came out at 6100. In the data set with Hepatitis C virus, this molecule had an EC90 of 80 nM. In data set [3], this molecule gave an AUC of 1.43 µM·h.
What is called bioavailability is the share of a dose that reaches the circulation, judged against a reference dose that is usually intravenous. Molecule `CC(C)(C)NC(=O)N[C@H](C(=O)N1C[C@H]2[C@@H]([C@H]1C(=O)NC(CC1CCC1)C(=O)C(N)=O)C2(C)C)C(C)(C)C` (some centres not stated) [BOCEPREVIR] returned a Ki in data set [1] of 14 nM. For the same molecule, the EC90 in the data set on Hepatitis C virus came out at 350 nM. For the same molecule, the bioavailability in data set [4] came out at 4%; in data set [5], 34%.
With `C=CCNC(=O)C(=O)C(CCC)NC(=O)[C@@H]1[C@@H]2[C@H](CN1C(=O)[C@@H](NC(=O)N[C@H](CN1Cc3sccc3S1(=O)=O)C(C)(C)C)C(C)(C)C)C2(C)C` (some centres not stated), the Ki in data set [1] stood at 10 nM. In data set [2], the Selectivity ratio amounted to 150. Moreover, it took 150 nM to reach the 90% level with Hepatitis C virus (EC90). This molecule also came in with an AUC in data set [3] of 0.43 µM·h.
As for `C=CCNC(=O)C(=O)C(CCC)NC(=O)[C@@H]1[C@@H]2[C@H](CN1C(=O)[C@@H](NC(=O)N[C@H](CN1Cc3ccccc3S1(=O)=O)C(C)(C)C)C(C)(C)C)C2(C)C` (some centres not stated), in data set [1], the Ki turned out to be 3 nM. In data set [2], the Selectivity ratio worked out at 650. Besides, the AUC in data set [3] worked out at 0.373 µM·h.
As to `C=CCNC(=O)C(=O)C(CCC)NC(=O)[C@@H]1[C@@H]2[C@H](CN1C(=O)[C@@H](NC(=O)N[C@H](CN1CCCCS1(=O)=O)C1CCCCC1)C(C)(C)C)C2(C)C` (some centres not stated), the affinity in data set [1] corresponds to a Ki of 30 nM. Besides, in data set [2], the Selectivity ratio is 50. The same molecule showed an EC90 in the data set on Hepatitis C virus of 250 nM. In data set [3], this molecule returned an AUC of 0.18 µM·h.
`C=CCNC(=O)C(=O)C(CCC)NC(=O)[C@@H]1[C@@H]2[C@H](CN1C(=O)[C@@H](NC(=O)N[C@H](CN1Cc3sccc3S1(=O)=O)C(C)(C)C)C1(C)CCCCC1)C2(C)C` (some centres not stated) came in with a Ki in data set [1] of 3 nM. Also, the Selectivity ratio in data set [2] worked out at 68. The same molecule gave an EC90 with Hepatitis C virus of 100 nM.
In data set [1], `C=CCNC(=O)C(=O)C(CC1CCC1)NC(=O)[C@@H]1[C@@H]2[C@H](CN1C(=O)[C@@H](NC(=O)N[C@H](CN1Cc3ccccc3S1(=O)=O)C(C)(C)C)C(C)(C)C)C2(C)C` (some centres not stated) had a Ki of 30 nM. Further, the Selectivity ratio in data set [2] came out at 1500. Moreover, the result in the data set on Hepatitis C virus (Hepacivirus hominis) was inactive. Also, the Activity result in the data set with Rattus norvegicus is listed as “Not Active”.
Turning to `C=CCNC(=O)C(=O)C(CCC)NC(=O)[C@@H]1[C@@H]2[C@H](CN1C(=O)[C@@H](NC(=O)N[C@H](CN1Cc3sccc3S1(=O)=O)C(C)(C)C)C1CCCCC1)C2(C)C` (some centres not stated), the affinity in data set [1], expressed as Ki, was 14 nM. For the same molecule, the Selectivity ratio in data set [2] worked out at 10. Also, in the data set on Hepatitis C virus, the EC90 is 100 nM.
Taken in the same sequence, the figures for `C=CCNC(=O)C(=O)C(CCC)NC(=O)[C@@H]1[C@@H]2[C@H](CN1C(=O)[C@@H](NC(=O)N[C@H](CN1Cc3ccccc3S1(=O)=O)C(C)(C)C)C1(C)CCCCC1)C2(C)C` (some centres not stated) were 5 nM, 50 and 150 nM.
With `C=CCNC(=O)C(=O)C(CCC)NC(=O)[C@@H]1[C@@H]2[C@H](CN1C(=O)[C@@H](NC(=O)N[C@H](CN1C(=O)c3ccccc3S1(=O)=O)C(C)(C)C)C(C)(C)C)C2(C)C` (some centres not stated), in data set [1], the Ki turned out to be 15 nM. The Selectivity ratio in data set [2] is 310. In the data set with Hepatitis C virus, this molecule showed an EC90 of 230 nM.
In data set [1], `C=CCNC(=O)C(=O)C(CCC)NC(=O)[C@@H]1[C@@H]2[C@H](CN1C(=O)[C@@H](NC(=O)N[C@H](CN1Cc3ccccc3S1(=O)=O)C(C)(C)C)C1CCCCC1)C2(C)C` (some centres not stated) displayed a Ki of 7 nM. For the same molecule, the Selectivity ratio in data set [2] is 19. Besides, in the data set with Hepatitis C virus, the EC90 was 150 nM.
`C#CCCC(NC(=O)[C@@H]1[C@@H]2[C@H](CN1C(=O)[C@@H](NC(=O)N[C@H](CN1Cc3ccccc3S1(=O)=O)C(C)(C)C)C(C)(C)C)C2(C)C)C(=O)C(=O)NCC=C` (some centres not stated): in data set [1], the Ki amounted to 0.9 nM. In data set [2], the Selectivity ratio amounted to 380. In addition, the EC90 in the data set with Hepatitis C virus was 250 nM. For the same molecule, in the data set with Rattus norvegicus, the Activity entry is given as “Not Active”.
`C=CCNC(=O)C(=O)C(CCC)NC(=O)[C@@H]1[C@@H]2[C@H](CN1C(=O)[C@@H](NC(=O)N[C@H](CN1CCCNS1(=O)=O)C(C)(C)C)C(C)(C)C)C2(C)C` (some centres not stated) yielded a Ki in data set [1] of 59 nM. In addition, the Selectivity ratio in data set [2] worked out at 80. Further, the EC90 in the data set on Hepatitis C virus is 350 nM.
